Measurements collected from several papers.
Compare with care: the assays were run in different laboratories.
Target: Activin receptor type-1B (ACVR1B, Homo sapiens, UniProt P36896)
Residues used in one study (P36896 24-505): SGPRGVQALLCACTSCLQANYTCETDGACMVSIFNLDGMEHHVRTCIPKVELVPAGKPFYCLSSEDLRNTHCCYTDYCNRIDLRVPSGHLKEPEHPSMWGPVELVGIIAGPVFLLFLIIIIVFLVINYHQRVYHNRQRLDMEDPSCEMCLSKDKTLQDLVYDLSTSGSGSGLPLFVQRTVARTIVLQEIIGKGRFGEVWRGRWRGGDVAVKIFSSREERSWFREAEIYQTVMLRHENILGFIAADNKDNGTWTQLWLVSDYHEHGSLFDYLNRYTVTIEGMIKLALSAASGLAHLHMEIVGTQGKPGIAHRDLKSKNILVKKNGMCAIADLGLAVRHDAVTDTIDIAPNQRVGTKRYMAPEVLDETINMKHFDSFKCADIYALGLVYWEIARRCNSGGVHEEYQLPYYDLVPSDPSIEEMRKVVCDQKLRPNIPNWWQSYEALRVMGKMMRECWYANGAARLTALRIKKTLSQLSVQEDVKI

SMILES | test | setting | remaining binding [%]
FC(F)(F)Oc1cccc(-c2cnc3ccc(-c4ccncc4)nn23)c1 | cell-free assay, competition with immobilised ligand | 5 µM | 85
O=C(Nc1c[nH]nc1C(=O)NC1CCNCC1)c1cc(F)cc(F)c1 | binding, competition with immobilised ligand | 1 µM | 90
Cc1cnn2ncc(-c3ccnc(N(C)C)n3)c2c1 | binding | 1 µM | 100
COc1cnc(Nc2cccc(S(N)(=O)=O)c2)nc1N1CCN(c2ccccc2)C(=O)C1 | binding, competition with immobilised ligand | 1 µM | 100
C[C@H]1CCN(c2nccc(-c3cnn4ncccc34)n2)C1 | binding | 1 µM | 71
C=CC(=O)N1CCC(C(=O)NCC(=O)N2CCN(c3nc(-c4cnc(N)nc4C(F)F)nc(N4CCOCC4)n3)CC2)CC1 | binding, competition with immobilised ligand | 1 µM | 82
CN(CCCC(F)(F)F)c1nccc(-c2cnn3ncccc23)n1 | binding | 1 µM | 96
CNC(=O)c1ccc(Nc2ncc(C(F)(F)F)c(NCc3nccnc3N(C)S(C)(=O)=O)n2)cc1 | cell-free assay, competition with immobilised ligand | 0.1 µM | 69
C[C@@H]1CN(c2ccc3ncc(-c4ccc5[nH]nc(C6CC6)c5c4)n3n2)C[C@H](C)O1 | binding, competition with immobilised ligand | 50 nM | 100
O=C(c1ccc(Nc2nccc(-c3cc4ccccc4s3)n2)cc1)N1CCC(N2CCCC2)CC1 | binding, competition with immobilised ligand | 1 µM | 71
COc1cccc(CNC(=O)c2nc3scc(COCc4ccc(C(=O)O)cc4)c3c(=O)[nH]2)c1 | cell-free assay, competition with immobilised ligand | 1 µM | 89.4
C[C@@H](c1ccc(-n2cnc3c(N)ncnc32)cc1)N1CCc2nn(C)c(Cc3ccccc3)c2C1=O | binding, competition with immobilised ligand | 0.1 µM | 93
CN(C)c1ncc(F)c(-c2cnn3ncccc23)n1 | binding | 1 µM | 100
O=C(NS(=O)(=O)c1ccc(NCC2CCOCC2)c([N+](=O)[O-])c1)c1ccc(N2CCN(Cc3ccc(C(F)(F)F)cc3-c3ccc(Cl)cc3)CC2)cc1Oc1cnc2[nH]ccc2c1 | cell-free assay, competition with immobilised ligand | 1 µM | 59
O=C(c1ccc(Nc2ncc(Cl)c(-c3cc4ccccc4s3)n2)cc1)N1CCC(N2CCCC2)CC1 | binding, competition with immobilised ligand | 1 µM | 48
Cc1nc(C2CCN(C(=O)c3ccc(OC(F)(F)F)cc3N)CC2)c2ncc(N3CCN(C)CC3)cc2n1 | cell-free assay, competition with immobilised ligand | 1 µM | 86
O=C(NCCCN1CCOCC1)c1ccc(Nc2nccc(-c3cc4ccccc4s3)n2)cc1 | binding, competition with immobilised ligand | 1 µM | 75
Cc1c(NC(=O)c2cc(C(N)=O)nc3cc(F)ccc23)c(C(F)(F)F)nn1Cc1ccc(C#N)cc1 | cell-free assay, competition with immobilised ligand | 1 µM | 80
c1cncc(-c2cccc(Nc3nccc(NC4CCCCC4)n3)c2)c1 | binding, competition with immobilised ligand | 10 µM | 75
CN(C)c1nccc(-c2cnn3ncccc23)n1 | binding | 1 µM | 96
Cc1nc(N2CC[C@@H](O)C2)ncc1-c1cc(C(F)(F)F)cc2[nH]ncc12 | cell-free assay, competition with immobilised ligand | 1 µM | 100
N[C@H]1CCN(c2nccc(-c3cnn4ncccc34)n2)C1 | binding | 1 µM | 77
O=C(Nc1cnc(Oc2ccc(F)cc2)nc1)N1CCc2ncccc2[C@@H]1c1ccc(F)cc1 | cell-free assay, competition with immobilised ligand | 1 µM | 100
CC1CCCN1c1nccc(-c2cnn3ncccc23)n1 (stereo not shown) | binding | 1 µM | 88
O=C(NCc1ncc(C(F)(F)F)cc1Cl)c1ccc2c(c1)C1(CCS(=O)(=O)CC1)[C@@H](C1CC1)N2S(=O)(=O)c1ccc(F)cc1 | cell-free assay, competition with immobilised ligand | 1 µM | 87
